Data set [1] has as its target T1, 3-oxo-5-alpha-steroid 4-dehydrogenase 1 (Rattus norvegicus, UniProt P24008).
T1 sequence (P24008 whole entry): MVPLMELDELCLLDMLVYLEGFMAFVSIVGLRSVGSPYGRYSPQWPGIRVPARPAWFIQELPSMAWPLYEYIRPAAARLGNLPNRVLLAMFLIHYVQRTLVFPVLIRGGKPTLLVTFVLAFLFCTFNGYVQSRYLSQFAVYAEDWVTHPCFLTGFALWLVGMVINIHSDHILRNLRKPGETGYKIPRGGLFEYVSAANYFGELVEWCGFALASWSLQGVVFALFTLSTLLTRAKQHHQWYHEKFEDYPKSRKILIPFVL
Kind of data set: Inhibition of rat liver 5alpha-reductase type 1 assessed as conversion of [3H]testosterone to dihydrotestosterone. In short, it runs like this:
(§1)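 Each reaction contained 1 mM DTT in 40 mM sodium phosphate, 2 nM [3H]T and 2 mM NADPH. Type 1 ran at pH 8.0 with 6.31 µM T added and 90 µg solubilized rat liver microsomal protein. Type 2 ran at pH 6.5 with 50 µg human prostate membrane protein. Inhibitors were tested at 1e-11–1e-3 M, in duplicate, 60 min at 37.5 °C. Reactions were stopped with dichloromethane, DHT separated by TLC and radioscanned, and IC50 taken from inhibition curves.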

Data set [2] can be described thus: Cytotoxicity against Swiss mouse primary peritoneal macrophages assessed as growth inhibition at 50 uM after 48 hrs by MTT assay. The following applies: for growth inhibition (GI): peritoneal macrophage cell, 48 h, 50 µM; for inhibition at 48 h, 50 µM: Swiss, primary peritoneal macrophages, read-out: GI. On the technique in general: Tetrazolium dyes change colour on reduction, which living cells bring about.

Another data set relates to PC-3. Kind of data set: (§2) Cytotoxicity against human PC3 cells assessed as growth inhibition at 50 uM after 48 hrs by SRB assay. Type of data set: functional. In short, it runs like this: (§3)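 PC-3 cells (NCI) were grown in RPMI-1640 with 10% FBS, 2 mM L-glutamine, antibiotics/amphotericin B and 1% nonessential amino acids at 37 °C in 5% CO2. Viability exceeded 95% (trypan blue). Cells were seeded at 5000–10000/well, given 24 h, then exposed 48 h to 50 µM compound. Cells were fixed in cold TCA, stained with 0.4% SRB and read at 515 nm after Tris solubilization. Inhibition = 100 − (sample/vehicle absorbance × 100).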
Background: The SRB assay estimates cell density from bound dye.

In data set [3] the target is T2, 3-oxo-5-alpha-steroid 4-dehydrogenase 2 (Homo sapiens, UniProt P31213).
T2 sequence (P31213 whole entry): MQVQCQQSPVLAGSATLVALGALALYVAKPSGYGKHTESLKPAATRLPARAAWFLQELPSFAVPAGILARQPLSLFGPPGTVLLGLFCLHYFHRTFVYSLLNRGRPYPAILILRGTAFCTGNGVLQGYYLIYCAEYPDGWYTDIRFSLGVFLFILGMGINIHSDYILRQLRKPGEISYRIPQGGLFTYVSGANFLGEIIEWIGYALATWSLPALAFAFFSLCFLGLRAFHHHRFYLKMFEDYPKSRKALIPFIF
Briefly: Inhibition of human prostate 5alpha-reductase type 2 assessed as conversion of [3H]testosterone to dihydrotestosterone. On the set-up: species or system Prostate gland. In short, it runs like this:
as §1

A short description of data set [4]: as §2. The format is functional. The following applies: PC-3, 48 h, read-out: GI. In short, it runs like this: as §3

Structures are written as SMILES. Active and inactive are the calls of the source. No cut-off for these calls is given here.

Turning to `C[C@]12CC[C@H](OC(=O)C3CC3)CC1=CC[C@@H]1[C@@H]2CC[C@]2(C)C(Cl)=C(C=O)C[C@@H]12`, the IC50 (as a rule, the concentration that gives 50% inhibition) in data set [1] was “Not Active”; in data set [3] (read-out: IC50) it was 0.0032 µM. For the same compound, the “growth inhibition (GI)” value in data set [2] is on record as “Non-toxic”. The “growth inhibition (GI)” value in the data set with PC-3 was “inactive”.
In the case of `C[C@]12CC[C@H](OC(=O)c3ccc(F)cc3)CC1=CC[C@@H]1[C@@H]2CC[C@]2(C)C(n3ccnc3)=C(C=O)C[C@@H]12`, the half-maximal inhibitory concentration (IC50) is 320 µM in data set [1] (read-out: IC50) and “Not Active” in data set [3]. Further, the inhibition at 48 h, 50 µM in data set [2] turned out to be 30.1%. For the same compound, in data set [4], the inhibition of growth at 50 µM came out at 100%.
As for `C[C@]12CC[C@H](OC(=O)C3CCCCC3)CC1=CC[C@@H]1[C@@H]2CC[C@]2(C)C(n3ccnc3)=C(C=O)C[C@@H]12`, the 50% inhibitory concentration (IC50) in data set [1] (read-out: IC50) is 300 µM; in data set [3], “Not Active”. Besides, the “growth inhibition (GI)” value in data set [2] is recorded as “Non-toxic”. Also, in the data set with PC-3, the “growth inhibition (GI)” value was “inactive”.
As to `CC(=O)N1CCN(c2ccc(OCC3COC(Cn4ccnc4)(c4ccc(Cl)cc4Cl)O3)cc2)CC1` (stereo not given) [KETOCONAZOLE], the inhibition at 48 h, 50 µM in data set [2] was 41.5%. Also, in data set [4], the inhibition of growth at 50 µM stood at 85.4%. Also, the IC50 result in data set [3] is “Not Active”.
For `C[C@]12CC[C@H](OC(=O)C3CCCC3)CC1=CC[C@@H]1[C@@H]2CC[C@]2(C)C(Cl)=C(C=O)C[C@@H]12`, the IC50 result in data set [1] is “Not Active”; in data set [3] (read-out: IC50) it was 0.05 µM. The “growth inhibition (GI)” value in data set [2] was “Non-toxic”. For the same compound, the “growth inhibition (GI)” value in the data set with PC-3 is “inactive”.
For `C[C@]12CC[C@H](OC(=O)C3CCCC3)CC1=CC[C@@H]1[C@@H]2CC[C@]2(C)C(n3ccnc3)=C(C=O)C[C@@H]12`, the concentration for half-maximal inhibition (IC50) in data set [1] (read-out: IC50) was 265 µM; in data set [3], “Not Active”. For the same compound, the “growth inhibition (GI)” value in data set [2] is listed as “Non-toxic”. The “growth inhibition (GI)” value in the data set on PC-3 is “inactive”.
The corresponding values for `C[C@]12CC[C@H](OC(=O)C3CCC3)CC1=CC[C@@H]1[C@@H]2CC[C@]2(C)C(n3ccnc3)=C(C=O)C[C@@H]12` are 250 µM, “Not Active”, “Non-toxic” and “inactive”.
As for `C[C@]12CC[C@H](OC(=O)C3CC3)CC1=CC[C@@H]1[C@@H]2CC[C@]2(C)C(n3ccnc3)=C(C=O)C[C@@H]12`, the figures for the IC50 in data set [1] (read-out: IC50) and in data set [3] were 200 µM and “Not Active”, respectively. In addition, the inhibition at 48 h, 50 µM in data set [2] was found to be 41.5%. For the same compound, the inhibition of growth at 50 µM in data set [4] was 100%.
Regarding `CC(=O)O[C@H]1CC[C@@]2(C)C(=CC[C@@H]3[C@@H]2CC[C@]2(C)C(Cl)=C(C=O)C[C@@H]32)C1`, the IC50 result in data set [1] is “Not Active”; in data set [3] (read-out: IC50), 0.05 µM. Also, in data set [2], the “growth inhibition (GI)” value was “Non-toxic”. Also, the “growth inhibition (GI)” value with PC-3 was “inactive”.
For `C[C@]12CC[C@H](OC(=O)C3CCCCCC3)CC1=CC[C@@H]1[C@@H]2CC[C@]2(C)C(Cl)=C(C=O)C[C@@H]12`, the figures for the 50% inhibitory concentration (IC50) entry in data set [1] and in data set [3] (read-out: IC50) were “Not Active” and 0.015 µM, respectively. For the same compound, the “growth inhibition (GI)” value in data set [2] is recorded as “Non-toxic”. Moreover, the “growth inhibition (GI)” value in the data set on PC-3 was “inactive”.
As for `CC(=O)O[C@H]1CC[C@@]2(C)C(=CC[C@@H]3[C@@H]2CC[C@]2(C)C(n4ccnc4)=C(C=O)C[C@@H]32)C1`, the IC50 result in data set [1] and in data set [3] was “Not Active” throughout. For the same compound, in data set [2], the inhibition at 48 h, 50 µM stood at 36.2%. In addition, the inhibition of growth at 50 µM in data set [4] was found to be 56.5%.
Take `CC(C)(C)NC(=O)[C@H]1CC[C@H]2[C@@H]3CC[C@H]4NC(=O)C=C[C@]4(C)[C@H]3CC[C@]12C` [FINASTERIDE]: in data set [1] (read-out: IC50), the IC50 worked out at 630 µM. Also, the “growth inhibition (GI)” value in data set [2] is given as “Non-toxic”. For the same compound, the “growth inhibition (GI)” value with PC-3 was “inactive”.
As for `C[C@]12CC[C@H](OC(=O)c3ccc(Cl)cc3)CC1=CC[C@@H]1[C@@H]2CC[C@]2(C)C(n3ccnc3)=C(C=O)C[C@@H]12`, the IC50 in data set [1] (read-out: IC50) was 100 µM; in data set [3] it was “Not Active”. For the same compound, in data set [2], the inhibition at 48 h, 50 µM came to 29.2%. For the same compound, the inhibition of growth at 50 µM in data set [4] came to 98.2%.
Take `C[C@]12CC[C@H](OC(=O)C3CCCCC3)CC1=CC[C@@H]1[C@@H]2CC[C@]2(C)C(Cl)=C(C=O)C[C@@H]12`: the half-inhibitory concentration (IC50) result in data set [1] is “Not Active”; in data set [3] (read-out: IC50), 0.008 µM. For the same compound, the “growth inhibition (GI)” value in data set [2] is reported as “Non-toxic”. Besides, the “growth inhibition (GI)” value in the data set on PC-3 is “inactive”.
For `C[C@]12CC[C@H](OC(=O)C3CCC3)CC1=CC[C@@H]1[C@@H]2CC[C@]2(C)C(Cl)=C(C=O)C[C@@H]12`, the IC50 entry was “Not Active” in data set [1] and 0.013 µM in data set [3] (read-out: IC50). Also, in data set [2], the “growth inhibition (GI)” value is listed as “Non-toxic”. Further, the “growth inhibition (GI)” value with PC-3 is “inactive”.
Turning to `C[C@]12CC[C@H](OC(=O)c3ccc(I)cc3)CC1=CC[C@@H]1[C@@H]2CC[C@]2(C)C(n3ccnc3)=C(C=O)C[C@@H]12`, the IC50 in data set [1] (read-out: IC50) was 300 µM; in data set [3], “Not Active”. In data set [2], the “growth inhibition (GI)” value was “Non-toxic”. Further, the “growth inhibition (GI)” value with PC-3 is “inactive”.
Consider `C[C@]12CC[C@H](OC(=O)C3CCCCCC3)CC1=CC[C@@H]1[C@@H]2CC[C@]2(C)C(n3ccnc3)=C(C=O)C[C@@H]12`, for which the IC50 in data set [1] (read-out: IC50) is 320 µM; in data set [3] it was “Not Active”. Moreover, in data set [2], the “growth inhibition (GI)” value is recorded as “Non-toxic”. Besides, the “growth inhibition (GI)” value with PC-3 is “inactive”.
As for `C[C@]12CC[C@H](OC(=O)c3ccc(Br)cc3)CC1=CC[C@@H]1[C@@H]2CC[C@]2(C)C(n3ccnc3)=C(C=O)C[C@@H]12`, the half-inhibitory concentration (IC50) is 94.5 µM in data set [1] (read-out: IC50) and “Not Active” in data set [3]. In addition, in data set [2], the inhibition at 48 h, 50 µM was determined as 40.3%. In data set [4], the inhibition of growth at 50 µM worked out at 100%.

Values taken from ChEMBL document CHEMBL3351945, “Effect of dehydroepiandrosterone derivatives on the activity of 5α-reductase isoenzymes and on cancer cell line PC-3” (Bioorg Med Chem, 2014).
